Experimental findings from ChEMBL document CHEMBL1125307, “Novel 1,2,4-oxadiazoles and 1,2,4-thiadiazoles as dual 5-lipoxygenase and cyclooxygenase inhibitors” (J Med Chem, 1992) are described below.

In one assay the target is T1, Cyclooxygenase (Rattus norvegicus, UniProt P35355+Q63921).
T1 sequence (P35355 whole entry): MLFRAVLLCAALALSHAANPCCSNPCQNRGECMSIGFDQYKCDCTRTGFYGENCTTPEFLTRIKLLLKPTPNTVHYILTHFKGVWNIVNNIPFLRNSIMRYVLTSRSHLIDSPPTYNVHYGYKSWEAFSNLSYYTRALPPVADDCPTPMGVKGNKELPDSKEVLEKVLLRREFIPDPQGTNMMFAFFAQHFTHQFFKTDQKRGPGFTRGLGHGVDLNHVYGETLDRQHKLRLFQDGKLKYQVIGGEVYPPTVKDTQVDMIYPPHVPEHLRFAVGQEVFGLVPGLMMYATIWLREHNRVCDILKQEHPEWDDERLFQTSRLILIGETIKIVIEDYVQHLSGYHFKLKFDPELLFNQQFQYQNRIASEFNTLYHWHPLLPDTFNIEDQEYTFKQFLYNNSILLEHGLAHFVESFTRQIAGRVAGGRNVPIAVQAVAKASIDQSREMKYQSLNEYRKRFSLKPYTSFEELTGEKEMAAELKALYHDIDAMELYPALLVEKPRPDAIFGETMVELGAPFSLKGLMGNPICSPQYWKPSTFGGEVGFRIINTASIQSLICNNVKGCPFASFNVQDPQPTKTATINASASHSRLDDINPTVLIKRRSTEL
T1 sequence (Q63921 whole entry): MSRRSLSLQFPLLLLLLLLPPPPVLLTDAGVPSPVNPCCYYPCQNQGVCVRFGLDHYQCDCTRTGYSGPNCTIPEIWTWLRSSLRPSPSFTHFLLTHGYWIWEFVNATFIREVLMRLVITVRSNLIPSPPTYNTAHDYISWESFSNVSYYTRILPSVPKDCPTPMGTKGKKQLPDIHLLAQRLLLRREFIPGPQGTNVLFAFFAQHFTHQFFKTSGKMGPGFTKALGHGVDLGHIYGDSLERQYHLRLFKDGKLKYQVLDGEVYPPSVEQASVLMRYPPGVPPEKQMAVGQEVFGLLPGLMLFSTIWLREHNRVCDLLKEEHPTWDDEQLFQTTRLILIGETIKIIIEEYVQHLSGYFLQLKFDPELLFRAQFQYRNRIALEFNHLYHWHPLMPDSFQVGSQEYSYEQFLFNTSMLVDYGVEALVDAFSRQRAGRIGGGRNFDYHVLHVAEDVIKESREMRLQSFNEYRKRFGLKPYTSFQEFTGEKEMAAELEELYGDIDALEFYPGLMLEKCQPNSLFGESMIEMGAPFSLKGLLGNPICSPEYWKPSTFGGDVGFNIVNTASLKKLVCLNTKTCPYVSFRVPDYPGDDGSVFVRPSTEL
Kind of assay: Evaluated in vitro for its inhibitory activity against Prostaglandin G/H synthase. Format: protein assay.

The species named for assay [1] is Rattus norvegicus. Kind of assay: Ratio of IC50 against 5-LO to that of CO enzyme. The gist of the method:
(§1)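 In ionophore-stimulated RBL-1 cells (2×10^6/mL, PBS with 1.0 mM Ca, 10 min compound preincubation at room temperature, 5 μM A23187 for 7 min at 37 °C), supernatant LTB₄ (5-LO) and PGF₂α (CO) were each quantified by RIA over 0.10–10.0 μM. IC50s came from linear regression, and the ratio is the 5-LO IC50 over the CO IC50.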

Assay [2] relates to Rattus norvegicus. As to the kind of experiment: Evaluated for the antiinflammatory activity by measuring the percentage inhibition of edema in the carrageenan foot-pad edema test at the dose of 30 mg/kg. Format: functional. The gist of the method: (§2)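 Male Wistar rats dosed orally (0.5% HPMC/0.2% Tween 80 or Labrafils, 10 mL/kg) 1 h before subplantar injection of 0.10 mL 1% carrageenan into right hind paw under light anesthesia. Paw volume by mercury plethysmography at challenge and 5 h later; percent inhibition ± SEM versus vehicle group. Doses 10.0 and 30.0 mg/kg po, 7-14 rats per dose.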
A general note: Carrageenan injected into the paw causes an acute inflammation.

Assay [3] deals with T2, Polyunsaturated fatty acid 5-lipoxygenase (Rattus norvegicus, UniProt P12527).
T2 sequence (P12527 whole entry): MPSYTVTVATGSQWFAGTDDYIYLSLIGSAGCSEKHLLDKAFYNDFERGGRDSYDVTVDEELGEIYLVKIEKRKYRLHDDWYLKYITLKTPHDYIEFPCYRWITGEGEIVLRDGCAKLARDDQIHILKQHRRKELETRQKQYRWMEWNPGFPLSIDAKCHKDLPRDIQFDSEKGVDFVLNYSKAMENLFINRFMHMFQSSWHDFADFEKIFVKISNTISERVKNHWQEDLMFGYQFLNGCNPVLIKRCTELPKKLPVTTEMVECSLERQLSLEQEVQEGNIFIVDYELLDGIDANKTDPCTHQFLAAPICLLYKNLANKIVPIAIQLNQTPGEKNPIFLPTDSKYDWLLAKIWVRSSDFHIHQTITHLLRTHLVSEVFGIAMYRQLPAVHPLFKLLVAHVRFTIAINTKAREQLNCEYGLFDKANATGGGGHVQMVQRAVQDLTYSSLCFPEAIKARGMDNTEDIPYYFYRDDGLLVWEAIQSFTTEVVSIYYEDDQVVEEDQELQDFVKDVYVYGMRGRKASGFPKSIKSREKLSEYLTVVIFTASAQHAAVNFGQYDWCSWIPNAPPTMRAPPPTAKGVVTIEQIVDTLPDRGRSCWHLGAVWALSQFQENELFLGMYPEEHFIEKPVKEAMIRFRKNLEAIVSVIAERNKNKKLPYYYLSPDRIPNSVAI
Kind of assay: Evaluated in vitro for its inhibitory activity against 5-lipoxygenase.

In assay [4] the test system is Rattus norvegicus. Kind of assay: Evaluated for the antiinflammatory activity by measuring the percentage inhibition of edema in the carrageenan foot-pad edema test at the dose of 10 mg/kg. In kind it is functional. The procedure, abridged: as §2
Assay [5] relates to Rattus norvegicus. Kind of assay: Compound was evaluated for the antiinflammatory activity by measuring the dose (po) which inhibited Mycobacterium induced foot-pad edema in rats; N=Inactive, <30% inhibition at 10 mg/kg po. Also on record: dose 10 mg/kg. In kind it is functional, organism-based.
Assay [6] concerns Rattus norvegicus. Kind of assay: Evaluated for the percent rats with ulcers at the dose of 200 mg/kg (number of animals used per group in the experiment are 10 ). In kind it is functional. The procedure, abridged: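 Male outbred Wistar rats (100-250 g) fasted 24 h, given compound orally in 0.5% HPMC (2 mL/kg), then denied food and water 6 more h. Killed with CO2; stomachs opened along greater curvature and scored for ulcers. Percent of rats with ulcers per dose; up to 200 mg/kg po, 10 rats per dose.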

Assay [7] has as its system Rattus norvegicus. Kind of assay: Evaluated for the antiinflammatory activity by measuring the dose (po) which inhibited Mycobacterium induced foot-pad edema in rats. In kind it is functional.
Assay [8] has as its target T2, Polyunsaturated fatty acid 5-lipoxygenase. As to the kind of experiment: Evaluated in vitro for its inhibitory activity against 5-lipoxygenase; N=Inactive, <50% inhibition at 10 uM concentration. The procedure, abridged:
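RBL-1 cells grown in MEM + 12% FBS, washed in PBS pH 7.4, resuspended at 2×10^6 cells/mL in PBS with 1.0 mM calcium. Preincubated 10 min at room temperature with compound in DMSO, then stimulated with A23187 (5 μM) 7 min at 37 °C; stopped on ice. Supernatant LTB4 by radioimmunoassay.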

Assay [9] has the same target. As to the kind of experiment: Inhibitory activity against 5-Lipoxygenase. The procedure, abridged: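 Rat basophilic leukemia RBL-1 cells were grown in suspension in MEM with 12% FBS, washed, and resuspended at 2×10^6 cells/mL in PBS pH 7.4 with 1.0 mM calcium. Compound in DMSO was preincubated 10 min at room temperature, then 5 μM A23187 was added for 7 min at 37 °C. LTB₄ in the supernatant was measured by RIA at 0.10–10.0 μM. IC50 was determined by linear regression.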

The species entered for assay [10] is Rattus norvegicus. Kind of assay: Ratio of IC50 against 5-LO and COX. The procedure, abridged: as §1

Calls of active or inactive are those of the source. No cut-off for these calls is given here.

For orientation: IC50 means the concentration that gives 50% inhibition. A higher IC50 goes with weaker potency in that assay. Molecule `CC(C)(C)c1cc(-c2noc(S)n2)cc(C(C)(C)C)c1O` registered an IC50 at Cyclooxygenase of 0.05 µM. The Ratio in the assay listed under Rattus norvegicus [1] is 68.
As a reminder, the inhibition in vivo is the share of the control response that was lost under treatment. Low readings indicate little suppression, high ones strong suppression. On to `CN(C)Cc1noc(-c2cc(C(C)(C)C)c(O)c(C(C)(C)C)c2)n1.Cl`, for which the inhibition in vivo at 30 mg/kg in the assay with Rattus norvegicus [2] was 50.3%. The values for the IC50 (against Cyclooxygenase; in [3]) were 0.45 µM and 6.8 µM, respectively. For the same molecule, in the assay listed under Rattus norvegicus [1], the Ratio worked out at 15. Further, the inhibition in vivo at 10 mg/kg with Rattus norvegicus [4] stood at 34.6%. Besides, in the assay with Rattus norvegicus [5], the ID40 entry is “inactive”.
`CC(C)(C)c1cc(-c2nsc(N=C(N)N)n2)cc(C(C)(C)C)c1O.Cl`: the Activity with Rattus norvegicus [6] is listed as 0%. In the assay on Rattus norvegicus [2], this molecule registered an inhibition in vivo at 30 mg/kg of 61.3%. Besides, the IC50 against Cyclooxygenase came out at 1.6 µM; in [3], 0.14 µM. Moreover, in the assay with Rattus norvegicus [7], the ID40 was 5.1 mg/kg. Also, the Ratio in the assay listed under Rattus norvegicus [1] was 0.088. In the assay on Rattus norvegicus [4], this molecule returned an inhibition in vivo at 10 mg/kg of 46.1%.
Consider `CC(C)(C)c1cc(-c2noc(O)n2)cc(C(C)(C)C)c1O`, for which the IC50 was 4.7 µM on Cyclooxygenase and “Inactive” in [8].
In the assay with Rattus norvegicus [6], `C/N=C(\N)Nc1nc(-c2cc(C(C)(C)C)c(O)c(C(C)(C)C)c2)ns1.Cl` showed an Activity of 0%. The same molecule came in with an inhibition in vivo at 30 mg/kg with Rattus norvegicus [2] of 38.9%. For the same molecule, the IC50 against Cyclooxygenase came out at 4.4 µM; in assay [3] it was 0.37 µM. The same molecule yielded an ID40 in the assay with Rattus norvegicus [7] of 6 mg/kg. Further, the Ratio in the assay filed under Rattus norvegicus [1] worked out at 0.084. In addition, testing at 10 mg/kg in the assay with Rattus norvegicus [4] gave an inhibition in vivo of 18%.
`CC(C)(C)c1cc(-c2nsc(NC#N)n2)cc(C(C)(C)C)c1O.C[N+](C)(C)CC[O-]`: the IC50 on Cyclooxygenase turned out to be 0.011 µM; in assay [9], 1.9 µM. In the assay listed under Rattus norvegicus [10], the Ratio was found to be 173.
As to `CC(=N)Nc1nc(-c2cc(C(C)(C)C)c(O)c(C(C)(C)C)c2)ns1.Cl`, the IC50 entry in assay [8] was “Inactive”.
As to `CC(C)(C)c1cc(-c2noc(N=C(N)N)n2)cc(C(C)(C)C)c1O.CS(=O)(=O)O`, the Activity in the assay with Rattus norvegicus [6] is 0%. For the same molecule, at 30 mg/kg the inhibition in vivo with Rattus norvegicus [2] was 71%. Moreover, the figures for the IC50 (on Cyclooxygenase; in assay [3]) were 0.67 µM and 1.7 µM, respectively. In the assay on Rattus norvegicus [7], this molecule registered an ID40 of 3.1 mg/kg. Further, the Ratio in the assay listed under Rattus norvegicus [1] amounted to 2.5. In addition, at 10 mg/kg the inhibition in vivo with Rattus norvegicus [4] was 51.2%.
For `CC(C)(C)c1cc(-c2nsc(CN)n2)cc(C(C)(C)C)c1O.Cl`, the IC50 against Cyclooxygenase was determined as 0.087 µM; in assay [3], 2.6 µM. In the assay listed under Rattus norvegicus [1], the Ratio turned out to be 30.
In turn, `CSC(=N)Nc1nc(-c2cc(C(C)(C)C)c(O)c(C(C)(C)C)c2)ns1.Cl` yielded an Activity in the assay on Rattus norvegicus [6] of 0%. For the same molecule, the inhibition in vivo at 30 mg/kg in the assay with Rattus norvegicus [2] was determined as 41.4%. The IC50 against Cyclooxygenase stood at 0.17 µM; in [3] it was 1.2 µM. In the assay with Rattus norvegicus [7], the ID40 came out at 7.3 mg/kg. For the same molecule, the Ratio in the assay filed under Rattus norvegicus [1] was determined as 7.1. The molecule further registered an inhibition in vivo at 10 mg/kg in the assay with Rattus norvegicus [4] of 30.7%.
As to `Cc1nc(-c2cc(C(C)(C)C)c(O)c(C(C)(C)C)c2)no1`, the IC50 against Cyclooxygenase came to 0.3 µM. The Ratio in the assay filed under Rattus norvegicus [1] stood at 7.7.
Take `CN(C)Cc1nc(-c2cc(C(C)(C)C)c(O)c(C(C)(C)C)c2)no1.Cl`: the values for the IC50 (against Cyclooxygenase; in assay [3]) were 0.73 µM and 7.7 µM, respectively. Further, in the assay filed under Rattus norvegicus [1], the Ratio was 10.5.
The matching figures for `CC(C)(C)c1cc(-c2nsc(N)n2)cc(C(C)(C)C)c1O`: 2.2 µM, 0.33 µM and 0.15.
In assay [3], `CC(C)(C)c1cc(-c2nc(=S)o[nH]2)cc(C(C)(C)C)c1O` yielded an IC50 of 3.4 µM.
For the molecule `CC(C)(C)c1cc(-c2noc(N)n2)cc(C(C)(C)C)c1O`, testing at 30 mg/kg in the assay on Rattus norvegicus [2] gave an inhibition in vivo of 39%. The IC50 worked out at 3 µM at Cyclooxygenase and 2.5 µM in [3]. Also, in the assay filed under Rattus norvegicus [1], the Ratio worked out at 0.83. At 10 mg/kg the inhibition in vivo with Rattus norvegicus [4] was 36%.
Regarding `CN(C)Cc1nc(-c2cc(C(C)(C)C)c(O)c(C(C)(C)C)c2)ns1.Cl`, the IC50 result in [8] was “Inactive”.
Still for that read-out and setting: in the case of `CC(C)(C)c1cc(-c2nc(CN3CCCC3)no2)cc(C(C)(C)C)c1O` it was “Inactive”.
`Cc1ccc(S(=O)(=O)c2nc(-c3cc(C(C)(C)C)c(O)c(C(C)(C)C)c3)ns2)cc1`: the IC50 result in [8] was “Inactive”.
